BB579 growth dn: growth inhibitors of yeast BB579 in restrictive medium, primary screen, yeast lifespan-shortening project, S. cerevisiae | OD615, 48 h | inhibition, % at 10 µM | 0.51% of 140,000 active | AID 804, 2007;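 active means inhibition above a set limit, 3 SD over the mean compound inhibition, cut at about 44% in these data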
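controls = amphotericin B 10 µg/mL, positive | assay system = DeaD yeast strain BB579 | schedule = 48 h compound exposure at 30 °C after 4 h preincubation | detection = OD615 turbidity measurement | medium = restrictive CSMM-D medium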
Measles CPE: compounds protecting cells from measles virus cytopathic effect, primary screen, measles RdRp inhibitor project, single point, MLSMR library, absorbance | 1.5% of 140,000 active | Measles virus-infected cells, CPE protection | protection (pct of control), % at 4 µM; in the data active means protection mostly above about 24%, no sharp cut-off; inactive means mostly below about 26%
Insulin prom inh: inhibitors of insulin promoter-driven GFP, primary screen, imaging, TRM-6 cells, eGFP reporter, cell count; inhibition, % at 2 µM; AID 1273, 2008; 0.9% of 130,000 active; reporter expression induced with tamoxifen;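 active means inhibition above the mean plus 3 SD, with well images judged a real hit on visual review, cut at about 60% in these data, passing the limit was not always enough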
Mdm2 ligase inh: MDM2-luciferase reporter signal enhancers, primary screen, MDM2 E3 ligase inhibitor project, cell-based, luminescence, 1536-well; signal enhancement, % at 5 µM; AID 1230, 2008; cell-based MDM2 ubiquitination luciferase reporter, 2 h; 0 = plate control, 100 = twice control, blank-subtracted; 0.11% of 210,000 active;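 active means signal enhancement of 30% or more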;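 further: luminescence tracks abundance of the self-degrading MDM2-luciferase fusion protein; higher signal means inhibition of MDM2 E3 ligase activity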
Target sequence (Q00987 whole entry, looked up, the tested form may be a part): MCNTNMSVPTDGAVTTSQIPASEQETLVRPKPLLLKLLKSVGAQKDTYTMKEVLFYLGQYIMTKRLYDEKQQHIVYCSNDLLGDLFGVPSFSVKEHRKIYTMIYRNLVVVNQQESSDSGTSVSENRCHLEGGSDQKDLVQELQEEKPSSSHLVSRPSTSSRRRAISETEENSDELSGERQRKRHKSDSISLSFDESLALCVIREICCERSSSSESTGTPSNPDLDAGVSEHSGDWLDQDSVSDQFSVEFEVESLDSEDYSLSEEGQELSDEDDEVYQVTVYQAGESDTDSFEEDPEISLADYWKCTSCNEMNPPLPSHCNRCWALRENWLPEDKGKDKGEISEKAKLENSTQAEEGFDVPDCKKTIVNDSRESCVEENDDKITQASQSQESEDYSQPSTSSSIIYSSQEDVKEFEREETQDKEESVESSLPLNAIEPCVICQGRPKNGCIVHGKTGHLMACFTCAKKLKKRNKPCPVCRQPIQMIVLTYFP
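Material: stable MDM2–luciferase fusion reporter cells / Quantity: 2000 cells/well / Dosing: single 5 µM compound dose, 0.2% final DMSO / Buffer or medium: DMEM / Schedule: 4 h cell settling then 2 h compound exposure, 37 °C / Detection: luminescence with SteadyLite reagent, 15 min at room temperature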
Yeast lifespan up: compounds extending yeast replicative lifespan, primary screen, S. cerevisiae, OD615. 0.68% of 130,000 active. AID 775, 2007. inhibition of the nicotinamide effect, % at 10 µM. S. cerevisiae growth with nicotinamide; deaD strain in restrictive glucose medium;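 active means inhibition above a set limit, placed 3 SD over the median of all compounds, cut at about 26% in these data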;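 further: 0% = nicotinamide-treated wells and 100% = cells grown without nicotinamide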
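Assay system: engineered S. cerevisiae DeaD replicative-lifespan strain, galactose-grown log-phase cells; Buffer or medium: CSMM-D glucose medium, restrictive; Probe or stimulus: nicotinamide 1.5 mM; Compound: single dose 10 µM compound, 0.25% DMSO; Schedule: 4 h preincubation then 48 h treatment at 30 °C; Technique: OD615 measurement.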
RAM network inh: inhibitors of the yeast RAM network, primary screen, dse1pr::URA3 reporter, 5-FOA selection. S. cerevisiae dse1pr::URA3 reporter, 5-FOA growth OD615, 2 d; analog-sensitive cbk1-as2 kinase mutant strain. inhibition, % at 50 µM. 1.8% of 190,000 active;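 active means inhibition above a set limit, 3 SD over mean compound inhibition, cut at about 8.4% in these data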;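 further: 0% = DMSO-only wells with no growth and 100% = 10 µM 1-NA-PP1 full growth; inhibition rescues growth on 5-FOA so higher OD means more RAM inhibition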
* hit, by the source's call; i = inactive; / = not tested or not shown. Sampled rows, rich in hits. Any-hit rate of the full collection: about 4%.

SMILES | BB579 growth dn | Measles CPE | Insulin prom inh | Mdm2 ligase inh | Yeast lifespan up | RAM network inh
CCc1ccc(C(=O)COC(=O)c2cc([N+](=O)[O-])ccc2NCCO)cc1 | -43 | 10 | -17 | -3 | -2 | 10*
Cc1cc(C)c2c(N)c(C(=O)NCC3CCCCC3)sc2n1 | 21 | 25* | -28 | 0 | -2 | 0
CNc1nc(NC#N)nc(SC)n1 | / | / | / | -7 | / | /
CO/N=C/c1c(C(=O)OC)nn(-c2ccccc2)c1Cl | / | / | -40 | -12 | / | 2
Cc1cc(-c2ccccc2)nc(Cl)c1C#N | -23 | 15 | 0 | / | -6 | 2
O=C(NCc1ccccc1)C1=C[C@@H](c2ccccc2)C[C@@H](OCc2ccc(CO)cc2)O1 | / | / | / | / | / | 8
O=C(c1ccc(Cn2c(=S)[nH]c3ccc(N4CCOCC4)cc3c2=O)cc1)N1CCC(N2CCCCC2)CC1 | / | / | 16 | -4 | / | 0
C=CCN(CC=C)c1ccc(N2C(=O)C3CCCCC3C2=O)cc1[N+](=O)[O-] (stereo not given) | / | / | / | -21 | / | 9.0*
COCCCn1c(SCC(=O)N2CCc3ccccc32)nnc1-c1ccco1 | -1 | 4 | 6 | -7 | / | 8.6*
CCn1cc([N+](=O)[O-])c(C(=O)N2N=C(c3ccccc3)CC2c2ccc([N+](=O)[O-])cc2)n1 (stereo not given) | -22 | 27* | -33 | 3 | -7 | 2
CC1(C)CC2(CCO1)OC(=O)CC2C(=O)NCc1ccccc1 (stereo not given) | -17 | 8 | -40 | -8 | -3 | 0
Cc1cc(C(=O)COC(=O)c2ccc[nH]c2=O)c(C)n1-c1ccc(Br)cc1 | 91* | 23 | -39 | -4 | -7 | 0
CCOC(=O)c1c(C)oc2c1c(C=NCc1ccccn1)c(O)c1ccccc12 | -59 | 18 | / | -13 | 31* | 3
COc1ccc(-c2cc(Nc3ccccc3NC(=O)C(F)(F)F)n(CCC#N)n2)cc1 | -24 | 14 | 60* | 25 | -1 | 2
[O-]/[N+](=C\c1ccc(OC(F)F)cc1)c1ccccc1 | -29 | 42* | / | -5 | -6 | 1
C/C(Nc1ccc(F)cc1)=C(/C#N)C(N)=O | -8 | 5 | / | -15 | -2 | 0
C=CCN(CC=C)S(=O)(=O)c1ccc2nc(NC(=O)C(C)C)sc2c1 | -41 | 11 | 29 | -1 | 76* | 0
COC(=O)c1ccc(Cl)c(NC(=O)CN2CCN(Cc3ccccc3)CC2)c1 | -8 | 36* | -59 | 5 | -5 | 0
CCCCCCn1nc(C(=O)Nc2nc3c(s2)CCCC3)c2ccccc2c1=O | -18 | 9 | / | 4 | 3 | 11*
COC(=O)c1ccc(CSc2cc(C)c3cccc(C)c3n2)o1 | / | / | / | -16 | / | 8.5*
O=c1c2cc(NC(=S)N3CCC(N4CCCCC4)CC3)ccc2nc2n1CCCCC2 | / | / | -91 | 10 | / | 2
CCOC(=O)N1CCN(C(=O)CN(c2ccc(OCc3ccccc3)cc2)S(C)(=O)=O)CC1 | -54 | 28* | -44 | -16 | 12 | -1
O=C1NCCc2c1[nH]c1ccc([N+](=O)[O-])cc21 | / | / | 40 | -12 | / | 1
O=C(CC(Nc1ccc(F)cc1)C(=O)OCC(=O)c1cccs1)c1ccccc1 (stereo not given) | -29 | 4 | / | -16 | -3 | 4
COC(=O)c1ccccc1NC(=O)c1ccc(COc2ccc(C)c(C)c2)o1 | -26 | 0 | -31 | -8 | -23 | 10*
SMILES | BB579 growth dn | Measles CPE | Insulin prom inh | Mdm2 ligase inh | Yeast lifespan up | RAM network inh
COc1ccc(S(=O)(=O)N2CCC(C(=O)NCCc3ccccc3)CC2)cc1OC | -9 | 32 | 21 | -19 | -2 | 2
O=[N+]([O-])c1ccc(N/N=C/c2sc(N3CCOCC3)nc2-c2ccccc2)c(S(=O)(=O)Nc2ccccc2Cl)c1 | / | / | / | / | / | 8.4*
COC(=O)CNC(=O)c1nn(-c2cccc(OC)c2)c(=O)c2ccccc12 | -28 | 44* | / | -13 | -5 | 3
Cc1cccc(N(CC(=O)NC2CCCCC2)C(=O)c2c(C)noc2C)c1 | 7 | 22 | 17 | -9 | -3 | 1
COC(=O)C1CCN(C(=O)COC(=O)CCc2nc3ccccc3c(=O)[nH]2)CC1 | -27 | 3 | 15 | -7 | 7 | 1
CCc1nnc(NC(=O)/C=C/c2cccs2)s1 | / | / | 53 | -6 | / | 4
CCN(CC)S(=O)(=O)c1ccc(NS(=O)(=O)c2cccc(C)c2)cc1 | -42 | 11 | / | -2 | -3 | 3
CCOC(=O)N1CCN(C(=O)c2cnn3c(C)c(Cc4ccc(C)cc4)c(C)nc23)CC1 | -8 | 20 | / | -27 | -13 | 2
Cc1ccccc1NC(=O)c1ccc(CSc2ncccn2)cc1 | -18 | 45* | 19 | -9 | -14 | 4
COc1ccc(NS(=O)(=O)c2ccc(Cl)c(NC(=O)c3cccnc3Cl)c2)cc1 | / | / | / | -48 | / | /
COc1ccc(NS(=O)(=O)c2cc(NC(=O)Cc3cccs3)ccc2C)cc1 | -43 | 3 | / | 5 | 11 | 4
CCc1ccc(-c2csc(NC(=O)C3CCCO3)c2C(=O)OC(C)C)cc1 (stereo not given) | -36 | 3 | / | -19 | -14 | 10*
CCN(CC)S(=O)(=O)c1ccc2nc(SC)sc2c1 | -15 | 19 | 79* | -12 | 5 | 0
c1ccc(Cc2nnc3sc(-c4ccccn4)nn23)cc1 | -27 | 62* | 71 | -2 | -24 | 0
C=CCc1cccc2cc(C(=O)Nc3ccc(S(=O)(=O)Nc4nnc(CC)s4)cc3)c(=O)oc12 | -39 | 8 | / | -3 | 0 | 5
Fc1ccc2nc(Nc3nc4cc5c(cc4s3)OCO5)sc2c1 | -8 | 31 | / | 2 | -1 | 9.2*
COc1cccc(-c2nn(C)c3sc(C(=O)NCc4ccc(C)o4)cc23)c1 | -48 | 19 | 62* | -13 | -26 | 11*
COc1ccc(CNC(=O)c2c(O)c3cccc4c3n(c2=O)CCC4)cc1OC | -52 | 15 | 0 | -10 | 34* | 3
O=C(N/N=C/c1cccc(Cl)c1)C(c1ccncc1)N1CCOCC1 (stereo not given) | / | / | / | -11 | / | /
COc1ccc(-n2c(C)n[nH]c2=O)cc1 | -22 | 68* | 14 | 6 | -12 | 2
CCCN1C2CCCC1CC(NC(=O)c1cc(OC)c(OC)c(OC)c1)C2 (stereo not given) | -14 | 0 | -79 | 0 | -12 | 1
O=c1c2c3c(sc2n2c(=S)[nH]nc2n1Cc1ccccc1)CN(Cc1ccccc1)CC3 | / | / | 49 | / | / | /
COCCCNC(=O)c1ccc2c(c1)OCO2 | -35 | 23 | -27 | -9 | -12 | 1
CC(CCc1ccccc1)NC(=O)CSc1nc(N)cc(N)n1 (stereo not given) | -4 | 19 | -32 | -16 | -4 | 2
Cn1c(=O)c2c(ncn2CC(COCc2ccccc2)OCc2ccccc2)n(C)c1=O (stereo not given) | / | / | / | -17 | / | /

Screening results (PubChem)
